Laboratory results: ChEMBL document CHEMBL4049431 (J Med Chem, 2017)
Calls of active or inactive are those of the source.

Experiments:
[1] = target: T1, Kappa-type opioid receptor (Homo sapiens, UniProt P41145); assay: Agonist activity at human kappa-type opioid receptor expressed in CHO-K1 cells assessed as forskolin-induced cAMP accumulation up to 10 uM after 30 mins in presence of forskolin by luminescence-based HitHunter cAMP assay; assay type: functional, cell-based
Method in brief: (§1)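 CHO-K1 cells expressing the receptor were kept at 37 °C in 5% CO2. cAMP data were normalized to vehicle and forskolin-only controls. Each compound was run in triplicate in parallel assays in ≥2 independent experiments. EC50 and Emax came from sigmoidal nonlinear regression and were averaged across experiments as mean ± SEM.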

[2] = target: T1, Kappa-type opioid receptor; assay: Agonist activity at human kappa-type opioid receptor expressed in CHO-K1 cells assessed as forskolin-induced cAMP accumulation after 30 mins in presence of forskolin by luminescence-based HitHunter cAMP assay; assay type: functional, cell-based; method in brief: as §1
[3] = target: Delta-type opioid receptor (Homo sapiens) (UniProt P41143); assay: Agonist activity at human delta-type opioid receptor expressed in CHO-K1 cells assessed as forskolin-induced cAMP accumulation up to 10 uM after 30 mins in presence of forskolin by luminescence-based HitHunter cAMP assay; assay type: functional, cell-based; method in brief: as §1
Sequence of Delta-type opioid receptor (Homo sapiens) (P41143 whole entry): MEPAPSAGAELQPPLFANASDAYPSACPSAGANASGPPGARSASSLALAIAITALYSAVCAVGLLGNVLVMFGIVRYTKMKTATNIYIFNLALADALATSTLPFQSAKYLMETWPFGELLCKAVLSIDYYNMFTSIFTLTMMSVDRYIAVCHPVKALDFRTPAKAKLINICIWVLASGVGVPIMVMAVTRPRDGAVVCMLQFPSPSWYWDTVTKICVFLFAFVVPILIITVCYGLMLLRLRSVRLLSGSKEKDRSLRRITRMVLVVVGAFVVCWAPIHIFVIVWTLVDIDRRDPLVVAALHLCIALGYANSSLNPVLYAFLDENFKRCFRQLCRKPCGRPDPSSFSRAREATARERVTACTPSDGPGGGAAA

[4] = target: Mu-type opioid receptor (Homo sapiens) (UniProt P35372); assay: Agonist activity at human mu-type opioid receptor expressed in CHO-K1 cells assessed as forskolin-induced cAMP accumulation up to 10 uM after 30 mins in presence of forskolin by luminescence-based HitHunter cAMP assay; assay type: functional, cell-based; method in brief: as §1
Sequence of Mu-type opioid receptor (Homo sapiens) (P35372 whole entry): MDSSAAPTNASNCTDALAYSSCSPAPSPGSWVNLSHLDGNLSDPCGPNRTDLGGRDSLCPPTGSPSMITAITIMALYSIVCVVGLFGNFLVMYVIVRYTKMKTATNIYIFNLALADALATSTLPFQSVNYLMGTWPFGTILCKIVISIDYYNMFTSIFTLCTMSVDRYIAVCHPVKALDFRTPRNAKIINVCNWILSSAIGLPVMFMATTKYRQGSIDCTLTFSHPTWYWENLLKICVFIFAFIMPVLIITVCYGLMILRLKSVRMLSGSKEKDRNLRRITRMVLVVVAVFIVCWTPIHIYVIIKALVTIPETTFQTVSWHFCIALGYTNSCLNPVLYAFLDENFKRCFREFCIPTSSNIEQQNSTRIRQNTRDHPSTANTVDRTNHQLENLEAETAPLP

[5] = system: Mus musculus; assay: Analgesic activity in formalin-induced B6-SJL mouse pain model assessed as inhibition of inflammatory response AUC at 2 mg/kg, ip preincubated for 10 mins followed by formalin injection measured at 15 to 60 mins; assay type: functional, organism-based
Method in brief: (§2)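 Mice habituated to the test box received agonist ip in DMSO:Tween-80:saline (2:1:7). Ten min later, 20 μL of 2% formalin was injected intradermally into the right hind footpad. Video ran for 60 min, scored every 5 s (weight-bearing scale 0–3) by a blinded analyst and averaged per 5 min.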

[6] = system: Liver; assay: Metabolic stability in IGS Sprague-Dawley rat liver microsomes at 10 uM measured at 2.5 hrs in absence of NADPH by LC-MS analysis; assay type: ADME, microsome
Method in brief: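 Incubation used rat liver microsomes (0.25 mg/mL) in 50 mM potassium phosphate, 2 mM MgCl2, pH 7.4, at 37 °C, with 10 μM compound final and buffer in place of NADPH. Samples were quenched in MeCN/1% formic acid with tolbutamide, then quantified by LCMS.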

[7] = system: Mus musculus; assay: Antiinflammatory activity in B6-SJL mouse assessed as reduction in formalin-induced paw edema at 2 mg/kg, ip preincubated for 10 mins followed by formalin injection measured at 60 mins; assay type: functional, organism-based
Method in brief: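 Right hind paw height, width and depth were measured by calipers before ip drug or vehicle (DMSO:Tween-80:saline 2:1:7). Intradermal 2% formalin (20 μL) followed 10 min later, and measurements were repeated at 60 min. One-way ANOVA with Bonferroni tests; n = 7 per group.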

[8] = system: Mus musculus; assay: Analgesic activity in formalin-induced B6-SJL mouse pain model assessed as inhibition of nociceptive response at 2 mg/kg, ip preincubated for 10 mins followed by formalin injection measured at 5 to 10 mins; assay type: functional, organism-based; method in brief: as §2
[9] = system: Mus musculus; assay: Analgesic activity in B6-SJL mouse assessed as increase in tail withdrawal latency at 2 mg/kg, ip measured up to 5 to 30 mins by warm water tail withdrawal assay; assay type: functional, organism-based
Method in brief: (§3)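 Adult male mice (25−35 g) were habituated to restrainers over four days. Drug or vehicle (DMSO:Tween-80:saline 2:1:7) was given ip. One-third of the tail was immersed in 50 °C water, with a 10 s cutoff. Baseline was the mean of three latencies. Readings were taken at 5–120 min. %MPE was calculated against pretreatment latency; n = 8−9 per group.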

[10] = system: Mus musculus; assay: Analgesic activity in B6-SJL mouse assessed as increase in tail withdrawal latency at 0.3 to 10 mg/kg, sc measured 30 mins post each dose by warm water tail withdrawal assay; assay type: functional; details: 0.5 h
Method in brief: (§4)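 Vehicle was DMSO:Tween-80:saline 2:1:7. Tail-withdrawal latency in 50 °C water (10 s cutoff) was recorded 30 min after each dose.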

[11] = system: Mus musculus; assay: Analgesic activity in formalin-induced B6-SJL mouse pain model assessed as inhibition of inflammatory response at 2 mg/kg, ip preincubated for 10 mins followed by formalin injection measured at 20 to 50 mins; assay type: functional, organism-based; method in brief: as §2
[12] = Metabolic stability in IGS Sprague-Dawley rat liver microsomes assessed as CYP450-mediated oxidative metabolism at 10 uM measured at 2.5 hrs in presence of NADPH by LC-MS analysis; assay type: ADME
Method in brief: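 Rat liver microsomes (0.25 mg/mL) in 50 mM potassium phosphate with 2 mM MgCl2, pH 7.4, were prewarmed to 37 °C. Compound (10 μM final) and NADPH (1 mM final) were added. Samples were quenched in MeCN with 1% formic acid containing tolbutamide, centrifuged and analysed by LCMS.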

[13] = system: Mus musculus; assay: Analgesic activity in formalin-induced B6-SJL mouse pain model assessed as inhibition of nociceptive response AUC at 2 mg/kg, ip preincubated for 10 mins followed by formalin injection measured up to 15 mins; assay type: functional, organism-based; method in brief: as §2
[14] = system: Mus musculus; assay: Analgesic activity in sc dosed B6-SJL mouse assessed as increase in tail withdrawal latency measured 30 mins post each dose by warm water tail withdrawal assay; assay type: functional; details: 0.5 h; method in brief: as §4
[15] = system: Mus musculus; assay: Analgesic activity in formalin-induced B6-SJL mouse pain model assessed as inhibition of inflammatory response AUC at 2 mg/kg, ip preincubated for 10 mins followed by formalin injection measured at 15 to 60 mins in presence of kappa-type opioid receptor antagonist nor-BNI; assay type: functional, organism-based
Method in brief: (§5)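 nor-BNI (10 mg/kg, sc) was given 24 h before ip agonist (DMSO:Tween-80:saline 2:1:7). After 10 min, 20 μL of 2% formalin was injected intradermally into the right hind paw.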

[16] = system: Mus musculus; assay: Analgesic activity in formalin-induced B6-SJL mouse pain model assessed as inhibition of inflammatory response at 2 mg/kg, ip preincubated for 10 mins followed by formalin injection measured at 20 to 45 mins in presence of kappa-type opioid receptor antagonist nor-BNI; assay type: functional, organism-based; method in brief: as §5
[17] = system: Mus musculus; assay: Analgesic activity in formalin-induced B6-SJL mouse pain model assessed as inhibition of nociceptive response at 2 mg/kg, ip preincubated for 10 mins followed by formalin injection measured at 10 mins in presence of kappa-type opioid receptor antagonist nor-BNI; assay type: functional, organism-based; method in brief: as §5
[18] = system: Mus musculus; assay: Analgesic activity in formalin-induced B6-SJL mouse pain model assessed as inhibition of nociceptive response AUC at 2 mg/kg, ip preincubated for 10 mins followed by formalin injection measured up to 15 mins in presence of kappa-type opioid receptor antagonist nor-BNI; assay type: functional, organism-based; method in brief: as §5
[19] = system: Mus musculus; assay: Analgesic activity in B6-SJL mouse assessed as increase in tail withdrawal latency at 2 mg/kg, ip measured up to 10 to 30 mins by warm water tail withdrawal assay; assay type: functional, organism-based; method in brief: as §3
[20] = system: Mus musculus; assay: Analgesic activity in formalin-induced B6-SJL mouse pain model assessed as inhibition of inflammatory response at 2 mg/kg, ip preincubated for 10 mins followed by formalin injection measured at 20 to 45 mins; assay type: functional, organism-based; method in brief: as §2
[21] = system: Mus musculus; assay: Analgesic activity in formalin-induced B6-SJL mouse pain model assessed as inhibition of nociceptive response at 2 mg/kg, ip preincubated for 10 mins followed by formalin injection measured at 10 mins; assay type: functional, organism-based; method in brief: as §2

T1 sequence (P41145 whole entry): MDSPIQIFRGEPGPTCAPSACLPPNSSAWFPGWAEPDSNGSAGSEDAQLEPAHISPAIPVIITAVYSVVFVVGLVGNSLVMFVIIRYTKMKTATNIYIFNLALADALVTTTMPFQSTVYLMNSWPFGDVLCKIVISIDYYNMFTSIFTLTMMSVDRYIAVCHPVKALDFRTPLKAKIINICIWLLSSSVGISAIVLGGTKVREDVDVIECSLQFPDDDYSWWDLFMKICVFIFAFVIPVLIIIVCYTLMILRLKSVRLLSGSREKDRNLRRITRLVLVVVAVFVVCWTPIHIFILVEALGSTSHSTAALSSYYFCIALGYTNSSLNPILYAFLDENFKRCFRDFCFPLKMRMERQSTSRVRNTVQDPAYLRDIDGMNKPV

## COC(=O)[C@@H]1CC(=O)C(O)=C2[C@@]1(C)CC[C@H]1C(=O)O[C@H](c3ccoc3)C[C@]21C
[1]
  Emax: 0%
[2]
  EC50: > 10000 nM

## COC(=O)[C@@H]1C[C@H](O)C(=O)[C@H]2[C@@]1(C)CC[C@H]1C(=O)O[C@H](c3ccoc3)C[C@]21C
[1]
  Emax: 100%
[3]
  Emax: 0%
[4]
  Emax: 0%

## COC(=O)[C@H]1[C@](C)([C@@H](CC(=O)O)C(=O)OC)CC[C@H]2C(=O)O[C@H](c3ccoc3)C[C@]12C
[1]
  Emax: 0%
[2]
  EC50: > 10000 nM

## COC(=O)[C@H]1[C@](C)([C@@H](CCO)C(=O)OC)CC[C@H]2C(=O)O[C@H](c3ccoc3)C[C@]12C
[1]
  Emax: 0%
[2]
  EC50: > 10000 nM

## COC(=O)[C@H]1[C@](C)([C@@H](CC(OC)OC)C(=O)OC)CC[C@H]2C(=O)O[C@H](c3ccoc3)C[C@]12C
[1]
  Emax: 100%
[2]
  EC50: 11.7 nM
[3]
  Emax: 0%
[4]
  Emax: 0%

## COC(=O)[C@H]1[C@](C)([C@@H](CC=O)C(=O)OC)CC[C@H]2C(=O)O[C@H](c3ccoc3)C[C@]12C
[1]
  Emax: 100%
[2]
  EC50: 30 nM
[3]
  Emax: 0%
[4]
  Emax: 0%

## COC(=O)[C@@H]1CCC(=O)[C@H]2[C@@]1(C)CC[C@H]1C(=O)O[C@H](c3ccoc3)C[C@]21C
[1]
  Emax: 0%
[2]
  EC50: > 10000 nM

## COC(=O)[C@H]1[C@](C)([C@@H](CCOC(C)=O)C(=O)OC)CC[C@H]2C(=O)O[C@H](c3ccoc3)C[C@]12C
[1]
  Emax: 100%
[2]
  EC50: 13 nM
[3]
  Emax: 0%
[4]
  Emax: 0%

## COC(=O)[C@@H]1C[C@H](OC(C)=O)C(=O)[C@H]2[C@@]1(C)CC[C@H]1C(=O)O[C@H](c3ccoc3)C[C@]21C [SALVINORIN A]
[5]
  inhibition: Active
[6]
  Stability: Stable
[7]
  inhibition: Active
[8]
  inhibition: Active
[9]
  Activity: Active
[3]
  Emax: 0%
[10]
  Emax: 100%
[11]
  inhibition: Active
[12]
  Stability: Stable
[4]
  Emax: 0%
[13]
  inhibition: Active
[14]
  ED50: 1.28 mg/kg

## COC(=O)[C@@H]1C[C@]2(CCC(=O)O2)C(=O)[C@H]2[C@@]1(C)CC[C@H]1C(=O)O[C@H](c3ccoc3)C[C@]21C
[15]
  inhibition: inactive
[16]
  inhibition: inactive
[1]
  Emax: 100%
[2]
  EC50: 0.6 nM
[5]
  inhibition: Active
[6]
  Stability: Stable
[7]
  inhibition: Active
[17]
  inhibition: inactive
[3]
  Emax: 0%
[18]
  inhibition: inactive
[10]
  Emax: 62.4%
[19]
  Activity: Active
[12]
  Stability: Stable
[4]
  Emax: 0%
[20]
  inhibition: Active
[13]
  inhibition: Active
[21]
  inhibition: Active
[14]
  ED50: 0.759 mg/kg
